According to ChEMBL document CHEMBL3286341, “Novel, potent and selective 17β-hydroxysteroid dehydrogenase type 2 inhibitors as potential therapeutics for osteoporosis with dual human and mouse activities” (Eur J Med Chem, 2014):
Active and inactive are the calls of the source. The calls are words filed in the database; no cut-off is given here.

What was measured:
[1] = biological target: T1, Estrogen receptor (Homo sapiens) (UniProt P03372); assay: Displacement of [3H]-estradiol from recombinant human estrogen receptor-alpha by liquid scintillation counting analysis relative to estradiol
T1 sequence (whole entry): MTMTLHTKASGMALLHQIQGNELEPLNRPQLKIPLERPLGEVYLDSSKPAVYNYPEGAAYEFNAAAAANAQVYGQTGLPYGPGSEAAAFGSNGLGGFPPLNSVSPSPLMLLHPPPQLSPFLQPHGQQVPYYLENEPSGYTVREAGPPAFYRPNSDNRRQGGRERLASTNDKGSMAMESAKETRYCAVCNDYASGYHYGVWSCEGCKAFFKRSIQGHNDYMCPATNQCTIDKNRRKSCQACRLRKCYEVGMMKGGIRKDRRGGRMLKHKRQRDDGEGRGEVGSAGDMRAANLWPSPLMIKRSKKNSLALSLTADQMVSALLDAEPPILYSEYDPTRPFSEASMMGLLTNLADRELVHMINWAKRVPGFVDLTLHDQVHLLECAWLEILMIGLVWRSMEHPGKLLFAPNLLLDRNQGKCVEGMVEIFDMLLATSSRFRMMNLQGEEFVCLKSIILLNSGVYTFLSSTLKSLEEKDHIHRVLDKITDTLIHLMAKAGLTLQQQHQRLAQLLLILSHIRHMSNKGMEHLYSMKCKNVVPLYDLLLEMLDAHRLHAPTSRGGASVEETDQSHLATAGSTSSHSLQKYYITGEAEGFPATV
Procedure, shortened: (§1)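 Competitive binding with [³H]-E2; compounds in DMSO at 5% final. Non-specific binding was set with unlabeled E2 at 100-fold the tracer: 300 nM for ERα, 1000 nM for ERβ. Bound complexes were captured on hydroxyapatite and counted by liquid scintillation. Concentrations displacing 50% were read from sigmoidal curves, with E2 run in each experiment. RBA[%] = IC50(E2)/IC50(compound) × 100.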

[2] = biological target: Estrogen receptor beta (Homo sapiens) (UniProt Q92731); assay: Displacement of [3H]-estradiol from recombinant human estrogen receptor-beta by liquid scintillation counting analysis relative to estradiol; procedure, shortened: as §1
[3] = biological target: T2, Estradiol 17-beta-dehydrogenase 2 (Mus musculus) (UniProt P51658); assay: Inhibition of mouse liver 17beta-HSD2 microsomal fraction using tritiated estradiol as substrate assessed as formation of estrone at 1 uM by HPLC analysis relative to control
T2 sequence (whole entry): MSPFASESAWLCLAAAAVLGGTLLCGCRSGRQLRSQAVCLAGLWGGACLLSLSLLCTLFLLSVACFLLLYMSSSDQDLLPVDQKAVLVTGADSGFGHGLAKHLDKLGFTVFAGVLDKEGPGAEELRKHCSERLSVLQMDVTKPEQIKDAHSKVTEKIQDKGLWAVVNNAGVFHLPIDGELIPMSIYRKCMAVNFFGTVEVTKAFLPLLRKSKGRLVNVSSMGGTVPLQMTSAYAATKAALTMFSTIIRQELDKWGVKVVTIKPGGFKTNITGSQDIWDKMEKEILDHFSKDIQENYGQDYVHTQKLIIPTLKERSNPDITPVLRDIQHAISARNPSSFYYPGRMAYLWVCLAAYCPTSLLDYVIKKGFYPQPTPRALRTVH
Procedure, shortened: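 Mouse liver microsomes were used, following the same procedure as the human type 2 assay: tritiated E2 at 500 nM with NAD⁺, and E1 formation quantified after HPLC separation.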

Homo sapiens = species on record: Homo sapiens; assay: Selectivity factor, ratio of IC50 for human placental 17beta-HSD1 cytosolic fraction to IC50 for placental 17beta-HSD2 microsomal fraction
Procedure, shortened: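 Selectivity factor calculated as IC50(h17β-HSD1)/IC50(h17β-HSD2), both IC50 values taken from the placental cytosolic and microsomal radiolabel HPLC assays.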

[4] = biological target: T3, 17-beta-hydroxysteroid dehydrogenase type 2 (Homo sapiens) (UniProt P37059); assay: Inhibition of human placental 17beta-HSD2 microsomal fraction using tritiated estradiol as substrate assessed as formation of estrone at 1 uM by HPLC analysis relative to control
T3 sequence (whole entry): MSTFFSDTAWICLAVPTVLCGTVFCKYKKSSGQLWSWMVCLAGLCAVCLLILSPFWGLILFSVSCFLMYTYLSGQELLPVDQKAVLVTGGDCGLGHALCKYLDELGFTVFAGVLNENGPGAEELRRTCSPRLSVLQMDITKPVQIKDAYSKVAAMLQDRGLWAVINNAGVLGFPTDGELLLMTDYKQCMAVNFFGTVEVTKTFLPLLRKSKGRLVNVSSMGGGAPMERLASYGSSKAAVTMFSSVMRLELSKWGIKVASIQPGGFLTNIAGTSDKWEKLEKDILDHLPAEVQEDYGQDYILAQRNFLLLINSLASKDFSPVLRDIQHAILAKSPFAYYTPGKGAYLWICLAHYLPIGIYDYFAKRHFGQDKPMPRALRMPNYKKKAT
Procedure, shortened: (§2)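 Placental microsomes were incubated with tritiated E2 (500 nM final) plus NAD⁺ cofactor and test compound. Labeled E2 and E1 were separated by HPLC and quantified. Mean of three determinations, standard deviation below 20%.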

[5] = biological target: T4, 17-beta-hydroxysteroid dehydrogenase type 1 (Homo sapiens) (UniProt P14061); assay: Inhibition of human placental 17beta-HSD1 cytosolic fraction using tritiated estrone as substrate assessed as formation of estradiol at 1 uM by HPLC analysis relative to control
T4 sequence (whole entry): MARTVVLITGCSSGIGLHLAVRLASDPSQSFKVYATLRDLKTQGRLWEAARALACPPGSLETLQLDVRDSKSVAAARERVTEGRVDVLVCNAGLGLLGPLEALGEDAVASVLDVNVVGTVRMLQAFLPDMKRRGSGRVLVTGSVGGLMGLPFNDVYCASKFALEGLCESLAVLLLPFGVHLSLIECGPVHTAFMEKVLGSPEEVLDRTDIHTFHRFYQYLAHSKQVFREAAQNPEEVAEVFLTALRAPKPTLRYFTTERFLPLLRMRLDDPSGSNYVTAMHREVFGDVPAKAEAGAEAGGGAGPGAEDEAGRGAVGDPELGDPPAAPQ
Procedure, shortened: (§3)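 Cytosolic fraction from placenta served as the enzyme source, incubated with tritiated E1 (500 nM final), NADH cofactor and test compound. E1 and E2 were separated by HPLC and the labeled species quantified. Mean of three determinations.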

[6] = biological target: T5, 17-beta-hydroxysteroid dehydrogenase type 1 (Homo sapiens, UniProt P14061); assay: Inhibition of human placental 17beta-HSD1 cytosolic fraction using tritiated estrone as substrate assessed as formation of estradiol by HPLC analysis; procedure, shortened: as §3
T5 sequence (P14061 whole entry): T4 sequence (whole entry)

[7] = biological target: T6, 17-beta-hydroxysteroid dehydrogenase type 2 (Homo sapiens, UniProt P37059); assay: Inhibition of human placental 17beta-HSD2 microsomal fraction using tritiated estradiol as substrate assessed as formation of estrone by HPLC analysis; procedure, shortened: as §2
T6 sequence (P37059 whole entry): T3 sequence (whole entry)

Sequence of Estrogen receptor beta (Homo sapiens) (Q92731 whole entry): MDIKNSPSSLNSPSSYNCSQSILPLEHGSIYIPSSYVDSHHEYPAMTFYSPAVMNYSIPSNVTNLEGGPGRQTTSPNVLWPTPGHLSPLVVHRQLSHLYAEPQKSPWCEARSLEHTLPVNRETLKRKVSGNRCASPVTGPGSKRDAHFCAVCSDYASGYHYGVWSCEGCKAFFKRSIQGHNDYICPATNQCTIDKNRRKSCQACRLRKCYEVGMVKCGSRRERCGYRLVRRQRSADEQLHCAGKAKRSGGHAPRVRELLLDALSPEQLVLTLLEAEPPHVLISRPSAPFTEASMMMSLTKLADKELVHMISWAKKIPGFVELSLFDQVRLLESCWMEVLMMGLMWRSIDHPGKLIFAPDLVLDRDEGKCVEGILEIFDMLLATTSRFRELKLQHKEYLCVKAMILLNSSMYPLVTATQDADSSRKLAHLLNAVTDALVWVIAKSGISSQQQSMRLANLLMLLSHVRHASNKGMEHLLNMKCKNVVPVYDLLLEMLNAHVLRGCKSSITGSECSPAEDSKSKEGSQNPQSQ

Row | RBA [1] | RBA [2] | inhibition [3] | Ratio IC50 (Homo sapiens) | inhibition [4] | inhibition [5] | IC50 [6] | IC50 [7] | Structure (SMILES)
1 | < 0.1% | < 0.1% |  |  |  |  |  |  | COc1cccc(-c2csc(C(=O)N(C)c3cccc(OC)c3)c2)c1
2 |  |  | inactive | 2 |  |  |  |  | Cc1cc(-c2cccc(O)c2)sc1-c1cccc(O)c1
3 |  |  | inactive |  | 37% | 43% |  |  | O=C(Cc1cccc(O)c1)c1ccc(-c2cccc(O)c2)s1
4 |  |  |  | 73 |  | inactive |  |  | COc1cccc(-c2ccc(C(=O)N(C)Cc3cccc(O)c3)s2)c1F
5 |  |  | 26% | > 250 |  | inactive | > 10000 nM |  | COc1cccc(CN(C)C(=O)c2ccc(-c3cccc(OC)c3)s2)c1
6 |  |  | 16% | 14 |  |  |  |  | CN(Cc1cccc(O)c1)C(=O)c1ccc(-c2cccc(O)c2)s1
7 | < 0.1% | < 0.1% | inactive | 2 |  |  |  |  | Oc1cccc(-c2cc(-c3cccc(O)c3)c(-c3cccc(O)c3)s2)c1
8 |  |  | 42% | 7 | 74% | 29% | 2490 nM | 362 nM | CN(C(=O)c1cc(-c2cccc(O)c2)sc1-c1cccc(O)c1)c1cccc(O)c1
9 |  |  | 42% | 1 | 73% | 54% | 336 nM | 357 nM | CC(C)(C(=O)c1ccc(-c2cccc(O)c2)s1)c1cccc(O)c1
10 |  |  | 12% |  | 17% | inactive |  |  | COc1cccc(CC(=O)c2ccc(-c3cccc(OC)c3)s2)c1
